Laboratory results as given in PMC3306499 (ACS Chemical Biology, 2012).

Tests used:
human A3G (APOBEC3G) = human A3G (APOBEC3G) (Homo sapiens, UniProt Q9HC16); assay: fluorescence-based ssDNA cytosine deaminase assay, A3G; assay type: biochemical; details: read-out: IC50 Values A3G; dose response, purified full-length A3G-mycHis
human A3A (APOBEC3A) = human A3A (APOBEC3A) (Homo sapiens, UniProt P31941); assay: fluorescence-based ssDNA cytosine deaminase assay, A3A; assay type: biochemical; details: read-out: IC50 Values A3A; dose response, purified A3A-mycHis
Sequence of human A3A (APOBEC3A) (P31941 whole entry): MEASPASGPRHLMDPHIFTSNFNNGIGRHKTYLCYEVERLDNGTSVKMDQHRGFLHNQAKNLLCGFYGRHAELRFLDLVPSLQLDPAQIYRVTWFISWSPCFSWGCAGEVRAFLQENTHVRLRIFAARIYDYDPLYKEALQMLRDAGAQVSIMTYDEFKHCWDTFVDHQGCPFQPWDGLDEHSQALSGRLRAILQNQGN

[1] = molecular target: E. coli uracil DNA glycosylase (UDG) (Escherichia coli, UniProt P12295); assay: UDG assay; assay type: biochemical; details: read-out: IC50 Values UDG; no deaminase, uracil ssDNA substrate
Sequence of E. coli uracil DNA glycosylase (UDG) (P12295 whole entry): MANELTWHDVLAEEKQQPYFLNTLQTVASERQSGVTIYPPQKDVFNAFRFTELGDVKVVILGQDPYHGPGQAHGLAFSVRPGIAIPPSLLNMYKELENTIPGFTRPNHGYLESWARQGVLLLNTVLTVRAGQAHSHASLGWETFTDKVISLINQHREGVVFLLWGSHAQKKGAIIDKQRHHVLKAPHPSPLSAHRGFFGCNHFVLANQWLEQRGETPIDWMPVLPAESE

HIV-1 RNase H = HIV-1 RNase H (Human immunodeficiency virus type 1 group M subtype B, UniProt P04585); assay: HIV-1 RNase H inhibition assay; assay type: biochemical; details: read-out: IC50 Values RNase H; A3G inhibitors, this study
A3G-ssDNA complex = A3G-ssDNA complex (Homo sapiens, UniProt Q9HC16); assay: EMSA of A3G-ssDNA complex formation; assay type: binding; details: 0.64 μM A3G, 0.08 μM ssDNA, 50 μM compound, dose response 2, 5, 10 μM
Sequence of A3G-ssDNA complex (Q9HC16 whole entry, one chain of several): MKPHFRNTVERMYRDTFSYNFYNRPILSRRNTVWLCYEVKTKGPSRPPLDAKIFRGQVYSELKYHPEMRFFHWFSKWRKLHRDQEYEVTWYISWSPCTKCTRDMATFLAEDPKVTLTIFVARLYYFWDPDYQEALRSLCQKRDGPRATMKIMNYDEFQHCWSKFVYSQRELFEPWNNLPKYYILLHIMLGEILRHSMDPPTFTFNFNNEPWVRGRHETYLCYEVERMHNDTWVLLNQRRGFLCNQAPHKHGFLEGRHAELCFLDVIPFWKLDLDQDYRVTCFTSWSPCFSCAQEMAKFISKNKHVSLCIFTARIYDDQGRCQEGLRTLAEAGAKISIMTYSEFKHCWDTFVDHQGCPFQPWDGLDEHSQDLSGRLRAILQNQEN

A3G-C308A = A3G-C308A (Homo sapiens, UniProt Q9HC16, C308A); assay: deaminase assay with A3G-C308A mutant; assay type: biochemical; details: varying concentrations, parallel to wildtype A3G
Sequence of A3G-C308A (Q9HC16 whole entry C308A): as the sequence (Q9HC16 whole entry, one chain of several) above, with C308A counted along it
Summary of the method: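 Full-length human A3G-C308A-mycHis and wildtype A3G were purified from HEK293T cells via the C-terminal His6 tag and assayed in parallel over varying test compound concentrations. Enzyme was diluted in Tris pH 7.4 buffer with protease inhibitors, then incubated 2 h at 37 °C with 10 pmol 6-FAM/TAMRA ssDNA and UDG. NaOH was added for 30 min at 37 °C, then neutralised. Fluorescence read at ex 490/em 520 nm.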

A3G C321A = A3G C321A (Homo sapiens, UniProt Q9HC16, C321A); assay: deaminase assay with A3G-C321A mutant; assay type: biochemical; details: dose response, parallel to wildtype A3G
Sequence of A3G C321A (Q9HC16 whole entry C321A): as the sequence (Q9HC16 whole entry, one chain of several) above, with C321A counted along it
Summary of the method: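 Wildtype A3G and the C321A mutant were purified side by side as myc-His proteins (>80% homogeneity) from HEK293T cells and tested at varying test compound concentrations. Reactions ran 2 h at 37 °C with 6-FAM/TAMRA ssDNA and UDG, followed by NaOH cleavage, neutralisation and fluorescence at 490/520 nm. Triplicates were normalised to DMSO-only controls and given as mean with SD.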

full-length A3G Cys321 = full-length A3G Cys321 (Homo sapiens, UniProt Q9HC16); assay: LC-MS/MS of tryptic peptides of inhibitor-treated A3G; assay type: binding; details: full-length A3G incubated with compound, in-gel trypsin digestion
Sequence of full-length A3G Cys321 (Q9HC16 whole entry): as the sequence (Q9HC16 whole entry, one chain of several) above

murine model of diabetes = details: oral dosing; cited from earlier work

Sequence of human A3G (APOBEC3G) (Q9HC16 whole entry): as the sequence (Q9HC16 whole entry, one chain of several) above

## CN(N=O)c1ccc(O)c(O)c1 [MN30, Methyl-3,4-dephostatin]
Human A3G (APOBEC3G)
  IC50: 9.1 µM
Human A3A (APOBEC3A)
  IC50: > 200 µM
[1]
  IC50: > 200 µM
HIV-1 RNase H
  IC50: > 25 µM
A3G-ssDNA complex
  inhibition of A3G's ssDNA binding activity (A3G-ssDNA complex formation): no inhibition
A3G-C308A
  susceptibility of A3G-C308A deaminase activity to inhibition: wildtype susceptibility
A3G C321A
  susceptibility of A3G C321A deaminase activity to inhibition: fully resistant
full-length A3G Cys321
  mass addition to C321 containing tryptic peptide (covalent modification): 167.11 Da
Murine model of diabetes
  efficacy in a murine model of diabetes: demonstrated efficacy
